Active and inactive are the calls of the source. The rule behind the calls is not given here.
What was measured:
[1] = Drug level in Sprague-Dawley rat heart at 30 mg/kg, ip measured at 90 mins by LC-MS/MS analysis; type: ADME, organism-based; conditions: read-out: Drug uptake
Procedure, shortened: (§1)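 Rats given a single ip injection, 20 mg/kg (0.04 mmol) of CDDO-Me or 30 mg/kg (0.04 mmol) of the prodrug; heart, kidney and liver collected over time; parent compound and liberated CDDO-Me measured by LC-MS/MS.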

Mus musculus [2] = test: Antidiabetic nephropathic activity in db/db mouse assessed as reduction in urinary albumin at 1 to 2 mg/kg, ip administered thrice per week for 12 consecutive weeks measured at 24 hrs post 11 week administration; type: functional, organism-based
Procedure, shortened: (§2)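 Male db/db mice, 8 weeks old, randomized; ip vehicle (5% Tween-80 in 0.9% saline) or drug three times weekly for 12 weeks, n = 6 per group. After 11 weeks, 24 h urine collected for volume, albumin and creatinine, with UACR calculated; blood then sampled for plasma BUN and uric acid. Mean ± SD, one-way ANOVA with Tukey test.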

Mus musculus [3] = test: Antidiabetic nephropathic activity in db/db mouse assessed as reduction in urine albumin to creatinine ratio at 1 to 2 mg/kg, ip administered thrice per week for 12 consecutive weeks measured at 24 hrs post 11 week administration; type: functional, organism-based; procedure, shortened: as §2
Kidney = test: In vivo drug metabolism in Sprague-Dawley rat assessed as CDDO-Me formation in kidney at 30 mg/kg, ip measured at 10 mins by LC-MS/MS analysis; type: ADME, organism-based; procedure, shortened: as §1
hERG (KCNH2) = hERG (KCNH2) (Homo sapiens, UniProt Q12809); test: Inhibition of human ERG expressed in CHO cells at 200 uM at -80 mV holding potential by patch clamp assay relative to control; type: cell-based; conditions: CHO cells expressing human ERG
Mus musculus [4] = test: Antidiabetic nephropathic activity in db/db mouse assessed as increase in urinary creatinine at 1 to 2 mg/kg, ip administered thrice per week for 12 consecutive weeks measured at 24 hrs post 11 week administration; type: functional, organism-based; procedure, shortened: as §2
[5] = Drug level in Sprague-Dawley rat liver at 30 mg/kg, ip measured at 90 mins by LC-MS/MS analysis; type: ADME, organism-based; conditions: read-out: Drug uptake; procedure, shortened: as §1
Mus musculus [6] = test: Antidiabetic nephropathic activity in db/db mouse assessed as increase in urinary creatinine at 0.65 mg/kg, ip administered thrice per week for 12 consecutive weeks measured at 24 hrs post 11 week administration; type: functional, organism-based; procedure, shortened: as §2
Mus musculus [7] = test: Renoprotective activity in db/db mouse assessed as reduction in fused podocytes at 0.65 mg/kg, ip administered trice per week for 12 consecutive weeks measured at 11 weeks post dose by TEM microscopic analysis; type: functional, organism-based
Procedure, shortened: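 Male db/db mice (8 weeks old) were dosed i.p. three times weekly for 12 weeks in 5% Tween-80/0.9% saline, n = 6. Kidney tissue was fixed in 3% glutaraldehyde, cut into 80 nm ultrathin sections and examined by TEM. GBM thickness was measured at 30 random locations from three sections per kidney and averaged per mouse.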

Mus musculus [8] = test: Anti-diabetic nephropathic activity in db/db mouse assessed as reduction in plasma uric acid levels at 0.65 mg/kg, ip administered trice per week for 12 consecutive weeks measured at 11 weeks post dose; type: functional, organism-based; procedure, shortened: as §2
[9] = Drug level in Sprague-Dawley rat kidney at 20 mg/kg, ip measured at 90 mins by LC-MS/MS analysis; type: ADME, organism-based; conditions: read-out: Drug uptake; procedure, shortened: as §1
Mus musculus [10] = test: Anti-diabetic nephropathic activity in db/db mouse assessed as reduction in 24 hr urine volume at 0.65 mg/kg, ip administered trice per week for 12 consecutive weeks measured at 11 weeks post dose; type: functional, organism-based; procedure, shortened: as §2
Mus musculus [11] = test: Renoprotective activity in db/db mouse assessed as reduction in thickening of capillary walls in glomeruli at 0.65 mg/kg, ip administered trice per week for 12 consecutive weeks measured at 11 weeks post dose by H/E-staining based microscopic analysis; type: functional, organism-based
Procedure, shortened: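 Male db/db mice, 8 weeks old, were randomized and dosed i.p. three times weekly for 12 weeks (vehicle: 5% Tween-80 in 0.9% saline; n = 6 per group). Kidneys were fixed in 4% PFA and paraffin-embedded. 5 μm sections were stained with HE, PAS or Masson's trichrome and examined at ×400.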

[12] = molecular target: Kelch-like ECH-associated protein 1 (Homo sapiens) (UniProt Q14145); test: Inhibition of Keap1/Nrf2 (unknown origin) interaction transfected in HEK293 cells assessed as increase in cytosolic NQO1 levels at 200 to 1000 nM after 48 hrs by Western blot analysis; type: cell-based
Procedure, shortened: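 HEK293 cells grown in high-glucose DMEM with 10% FBS were treated in triplicate at 200 or 1000 nM for 48 h. Nuclear and cytosolic Nrf2, HO-1 and cytoplasmic NQO1 were measured by western blot with specific antibodies, with TBP and β-actin among the probed proteins. The nuclear/cytosolic Nrf2 ratio was derived from these blots. Three independent experiments, mean ± SD.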

Chain of hERG (KCNH2) (Q12809 whole entry): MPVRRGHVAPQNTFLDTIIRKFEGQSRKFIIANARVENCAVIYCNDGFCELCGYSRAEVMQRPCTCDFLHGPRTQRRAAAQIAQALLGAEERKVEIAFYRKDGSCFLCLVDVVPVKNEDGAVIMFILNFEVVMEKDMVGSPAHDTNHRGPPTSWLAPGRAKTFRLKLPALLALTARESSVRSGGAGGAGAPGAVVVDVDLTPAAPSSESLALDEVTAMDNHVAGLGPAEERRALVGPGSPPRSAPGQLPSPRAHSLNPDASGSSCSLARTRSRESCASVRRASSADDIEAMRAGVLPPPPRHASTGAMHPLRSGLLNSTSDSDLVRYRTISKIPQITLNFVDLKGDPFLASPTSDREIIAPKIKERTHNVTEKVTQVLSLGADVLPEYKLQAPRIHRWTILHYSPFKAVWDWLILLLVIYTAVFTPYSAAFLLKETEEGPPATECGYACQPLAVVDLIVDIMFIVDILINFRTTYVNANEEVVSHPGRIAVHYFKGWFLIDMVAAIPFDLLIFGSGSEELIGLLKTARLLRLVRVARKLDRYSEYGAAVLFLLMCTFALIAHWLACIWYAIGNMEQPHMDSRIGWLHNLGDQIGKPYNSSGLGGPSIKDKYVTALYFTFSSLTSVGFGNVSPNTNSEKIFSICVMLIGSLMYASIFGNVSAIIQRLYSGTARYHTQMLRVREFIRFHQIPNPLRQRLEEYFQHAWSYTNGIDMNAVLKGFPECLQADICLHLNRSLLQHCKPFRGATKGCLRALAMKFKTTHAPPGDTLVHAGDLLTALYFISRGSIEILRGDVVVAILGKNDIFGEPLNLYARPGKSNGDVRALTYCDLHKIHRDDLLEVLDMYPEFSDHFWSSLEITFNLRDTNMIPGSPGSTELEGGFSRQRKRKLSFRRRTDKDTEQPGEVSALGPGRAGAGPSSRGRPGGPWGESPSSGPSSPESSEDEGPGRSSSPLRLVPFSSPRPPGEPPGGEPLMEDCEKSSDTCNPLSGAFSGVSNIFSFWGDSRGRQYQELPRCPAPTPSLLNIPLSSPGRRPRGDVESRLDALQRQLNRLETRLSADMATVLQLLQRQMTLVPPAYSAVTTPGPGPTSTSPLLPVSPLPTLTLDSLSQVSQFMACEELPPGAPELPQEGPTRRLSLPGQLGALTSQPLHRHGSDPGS
Chain of Kelch-like ECH-associated protein 1 (Homo sapiens) (Q14145 whole entry): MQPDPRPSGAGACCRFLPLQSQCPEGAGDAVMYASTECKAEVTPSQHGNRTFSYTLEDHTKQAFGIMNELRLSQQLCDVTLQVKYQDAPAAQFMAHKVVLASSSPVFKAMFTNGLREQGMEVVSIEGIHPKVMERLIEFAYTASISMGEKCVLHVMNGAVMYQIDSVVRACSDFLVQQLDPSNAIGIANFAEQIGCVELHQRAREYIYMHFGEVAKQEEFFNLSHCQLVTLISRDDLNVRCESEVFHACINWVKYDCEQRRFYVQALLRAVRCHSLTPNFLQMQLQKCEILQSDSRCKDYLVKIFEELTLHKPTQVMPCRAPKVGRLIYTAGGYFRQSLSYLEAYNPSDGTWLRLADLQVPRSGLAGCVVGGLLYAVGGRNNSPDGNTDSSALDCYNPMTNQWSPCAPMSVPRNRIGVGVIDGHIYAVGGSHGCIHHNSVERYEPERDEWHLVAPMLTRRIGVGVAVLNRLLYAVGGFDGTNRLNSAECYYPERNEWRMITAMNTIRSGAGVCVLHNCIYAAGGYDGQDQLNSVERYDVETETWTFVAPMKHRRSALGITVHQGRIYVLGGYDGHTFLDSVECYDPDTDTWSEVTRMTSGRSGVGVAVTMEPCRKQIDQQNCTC

COC(=O)[C@@H](N)CCC(=O)Nc1ccc(COC2=C(C#N)[C@H](O)[C@]3(C)C4=CC(=O)[C@@H]5[C@@H]6CC(C)(C)CC[C@]6(C(=O)OC)CC[C@@]5(C)[C@]4(C)CC[C@H]3C2(C)C)cc1
concentration at 1.5 h [1]: 1310 ng/g | Activity (Mus musculus [2]): Active | Activity (Mus musculus [3]): Active | Drug metabolism (Kidney): 0.04 µg/g | inhibition at 200 µM (hERG (KCNH2)): 36.1% | Activity (Mus musculus [4]): Active | concentration at 1.5 h [5]: 6040 ng/g

COC(=O)[C@]12CCC(C)(C)C[C@H]1[C@H]1C(=O)C=C3[C@@]4(C)C=C(C#N)C(=O)C(C)(C)[C@@H]4CC[C@@]3(C)[C@]1(C)CC2 [BARDOXOLONE METHYL]
Activity (Mus musculus [6]): Active | Activity (Mus musculus [7]): Active | Activity (Mus musculus [8]): Active | concentration at 1.5 h [9]: 4520 ng/g | Activity (Mus musculus [10]): Active | Activity (Mus musculus [11]): Active | inhibition [12]: Active

From ChEMBL document CHEMBL4017544 (J Med Chem, 2017)
